Results reported in ChEMBL document CHEMBL2417507, “Synthesis and bioevaluation of some new isoniazid derivatives” (Bioorg Med Chem, 2013).
Converted amounts (≈) assume the structure as drawn. The source made the active and inactive calls. The calls are words filed in the database; no cut-off is given here.

Key:
HCT-8 [1] = experiment: Cell cycle arrest in human HCT8 cells assessed as accumulation at G2/M phase at 50 ug/mL after 24 hrs by propidium iodide staining-based flow cytometric analysis (reference value: 13.83%); format: ADME; details: hct-8, 24 h
HCT-8 [2] = experiment: Cell cycle arrest in human HCT8 cells assessed as accumulation at S phase at 50 ug/mL after 24 hrs by propidium iodide staining-based flow cytometric analysis (reference value: 39.43%); format: ADME; details: hct-8, 24 h
[3] = Induction of apoptosis in human HCT8 cells assessed as viable cells at 50 ug/mL after 24 hrs by Annexin V-FITC and propidium iodide staining-based flow cytometric analysis (reference value: 87.7%); format: cell-based, HCT-8; details: read-out: Activity
HCT-8 [4] = experiment: Induction of apoptosis in human HCT8 cells assessed as early apoptotic cells at 50 ug/mL after 24 hrs by Annexin V-FITC and propidium iodide staining-based flow cytometric analysis (reference value: 1.57%); format: cell-based; details: hct-8, 24 h
HCT-8 [5] = experiment: Induction of apoptosis in human HCT8 cells assessed as late apoptotic cells at 50 ug/mL after 24 hrs by Annexin V-FITC and propidium iodide staining-based flow cytometric analysis (reference value: 2.97%); format: cell-based; details: hct-8, 24 h
HCT-8 [6] = experiment: Induction of apoptosis in human HCT8 cells assessed as necrotic cells at 50 ug/mL after 24 hrs by Annexin V-FITC and propidium iodide staining-based flow cytometric analysis (reference value: 7.73%); format: cell-based; details: hct-8, 24 h
Acinetobacter baumannii [7] = experiment: Antibacterial activity against Acinetobacter baumannii 247 assessed as growth inhibition at 1 mg/mL after 24 hrs by agar-disk diffusion technique; format: functional, organism-based
Method in brief: (§1)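 Agar-disk diffusion, adapted: plates seeded with 0.5 McFarland suspension prepared from 24 h cultures; 5 µL of a 1 mg/mL compound solution spotted onto the seeded solid medium; incubated 24 h at 37 °C. Stocks made in DMSO.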

Acinetobacter baumannii [8] = experiment: Antibacterial activity against Acinetobacter baumannii 192 assessed as growth inhibition at 1 mg/mL after 24 hrs by agar-disk diffusion technique; format: functional, organism-based; method in brief: as §1
Acinetobacter baumannii [9] = experiment: Antibacterial activity against Acinetobacter baumannii 136 assessed as growth inhibition at 1 mg/mL after 24 hrs by agar-disk diffusion technique; format: functional, organism-based; method in brief: as §1
Acinetobacter baumannii [10] = experiment: Antibacterial activity against Acinetobacter baumannii 135 assessed as growth inhibition at 1 mg/mL after 24 hrs by agar-disk diffusion technique; format: functional, organism-based; method in brief: as §1
Pseudomonas putida = experiment: Antibacterial activity against Pseudomonas putida 160 assessed as growth inhibition at 1 mg/mL after 24 hrs by agar-disk diffusion technique; format: functional, organism-based; method in brief: as §1
Pseudomonas aeruginosa [11] = experiment: Antibacterial activity against Pseudomonas aeruginosa 1144 assessed as growth inhibition at 1 mg/mL after 24 hrs by agar-disk diffusion technique; format: functional, organism-based; method in brief: as §1
Pseudomonas aeruginosa [12] = experiment: Antibacterial activity against Pseudomonas aeruginosa 165 assessed as growth inhibition at 1 mg/mL after 24 hrs by agar-disk diffusion technique; format: functional, organism-based; method in brief: as §1
Pseudomonas aeruginosa [13] = experiment: Antibacterial activity against Pseudomonas aeruginosa ATCC 27853 assessed as growth inhibition at 1 mg/mL after 24 hrs by agar-disk diffusion technique; format: functional, organism-based; method in brief: as §1
Proteus mirabilis = experiment: Antibacterial activity against Proteus mirabilis 1751 assessed as growth inhibition at 1 mg/mL after 24 hrs by agar-disk diffusion technique; format: functional, organism-based; method in brief: as §1
Enterobacter cloacae = experiment: Antibacterial activity against Enterobacter cloacae 1845 assessed as growth inhibition at 1 mg/mL after 24 hrs by agar-disk diffusion technique; format: functional, organism-based; method in brief: as §1
Staphylococcus aureus = experiment: Antibacterial activity against Staphylococcus aureus assessed as growth inhibition at 1 mg/mL after 24 hrs by agar-disk diffusion technique; format: functional, organism-based; method in brief: as §1
Staphylococcus hominis = experiment: Antibacterial activity against Staphylococcus hominis 1813 assessed as growth inhibition at 1 mg/mL after 24 hrs by agar-disk diffusion technique; format: functional, organism-based; method in brief: as §1
[14] = tested on: Mycobacterium tuberculosis; experiment: Antimycobacterial activity against Mycobacterium tuberculosis after 8 days by micro plate Alamar Blue assay; format: functional; details: 192 h
Method in brief: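 Clinical M. tuberculosis strain grown in Middlebrook 7H9 broth. Compounds were dissolved in DMSO and serially diluted twofold on the plate, final 25 to 0.012 µg/mL. Plates were sealed and held 8 days at 37 °C. Alamar Blue with 10% Tween 80 (1:1) was then added for another 24 h at 37 °C. MIC was the lowest concentration preventing the blue-to-pink change.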

[15] = tested on: Radical scavenging activity; experiment: Antioxidant activity assessed as DPPH radical scavenging activity at 0.1 mg/mL after 30 mins under dark conditions by spectrophotometric analysis relative to control; format: functional
Method in brief: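 Compounds dissolved in methanol at 0.1 mg/mL; 0.2 mL mixed with 1.8 mL of 2 × 10^-4 M DPPH in methanol and kept in the dark 30 min. Absorbance read at 517 nm. The blank was DPPH plus methanol. TAC (%) = (Abs initial − Abs 30 min)/Abs initial × 100.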

HCT-8 [16] = experiment: Cell cycle arrest in human HCT8 cells assessed as accumulation at G0/G1 phase at 50 ug/mL after 24 hrs by propidium iodide staining-based flow cytometric analysis (reference value: 46.43%); format: ADME; details: hct-8, 24 h
HCT-8 [17] = experiment: Increase in NAT1 gene expression in human HCT8 cells at 50 ug/mL after 24 hrs by RT-PCR analysis; format: ADME, cell-based; details: hct-8, 24 h
HCT-8 [18] = experiment: Increase in NAT2 gene expression in human HCT8 cells at 50 ug/mL after 24 hrs by RT-PCR analysis; format: ADME, cell-based; details: hct-8, 24 h
Acinetobacter baumannii [19] = experiment: Antibacterial activity against Acinetobacter baumannii 125 assessed as growth inhibition at 1 mg/mL after 24 hrs by agar-disk diffusion technique; format: functional, organism-based; method in brief: as §1
Acinetobacter baumannii [20] = experiment: Antibacterial activity against Acinetobacter baumannii 122 assessed as growth inhibition at 1 mg/mL after 24 hrs by agar-disk diffusion technique; format: functional, organism-based; method in brief: as §1
Enterococcus faecalis = experiment: Antibacterial activity against Enterococcus faecalis 2920 assessed as growth inhibition at 1 mg/mL after 24 hrs by agar-disk diffusion technique; format: functional, organism-based; method in brief: as §1
Klebsiella pneumoniae = experiment: Antibacterial activity against Klebsiella pneumoniae 1756 assessed as growth inhibition at 1 mg/mL after 24 hrs by agar-disk diffusion technique; format: functional, organism-based; method in brief: as §1
Escherichia coli = experiment: Antibacterial activity against Escherichia coli 1777 assessed as growth inhibition at 1 mg/mL after 24 hrs by agar-disk diffusion technique; format: functional, organism-based; method in brief: as §1
Morganella morganii = experiment: Antibacterial activity against Morganella morganii 2810 assessed as growth inhibition at 1 mg/mL after 24 hrs by agar-disk diffusion technique; format: functional, organism-based; method in brief: as §1
Citrobacter koseri = experiment: Antibacterial activity against Citrobacter koseri 1742 assessed as growth inhibition at 1 mg/mL after 24 hrs by agar-disk diffusion technique; format: functional, organism-based; method in brief: as §1
HCT-8 [21] = experiment: Decrease in NAT1 gene expression in human HCT8 cells at 50 ug/mL after 24 hrs by RT-PCR analysis; format: ADME, cell-based; details: hct-8, 24 h
HCT-8 [22] = experiment: Decrease in NAT2 gene expression in human HCT8 cells at 50 ug/mL after 24 hrs by RT-PCR analysis; format: ADME, cell-based; details: hct-8, 24 h

Structure (SMILES)	Activity (HCT-8 [1])	Activity (HCT-8 [2])	viability at 24 h, 50 ug/mL [3]	Activity (HCT-8 [4])	Activity (HCT-8 [5])	Activity (HCT-8 [6])	growth inhibition (GI) (Acinetobacter baumannii [7])	growth inhibition (GI) (Acinetobacter baumannii [9])	growth inhibition (GI) (Acinetobacter baumannii [10])	growth inhibition (GI) (Pseudomonas putida)	growth inhibition (GI) (Pseudomonas aeruginosa [11])	growth inhibition (GI) (Pseudomonas aeruginosa [12])	growth inhibition (GI) (Pseudomonas aeruginosa [13])	growth inhibition (GI) (Proteus mirabilis)	growth inhibition (GI) (Enterobacter cloacae)	MIC [14]	TAC [15]	Activity (HCT-8 [16])	growth inhibition (GI) (Klebsiella pneumoniae)	growth inhibition (GI) (Morganella morganii)	other results
Cc1ccc(/C=C/C(N)(S)NNC(=O)c2ccncc2)cc1 (stereo unspecified)	11.15%	13.1%	54.3%	1.16%	16%	28.5%	inactive	Active	Active	Active	Active	Active	inactive	inactive	Active	0.781 µg/mL (≈ 2.48 µM)	12.5%	72.35%			growth inhibition (GI) (Acinetobacter baumannii [8]): inactive; growth inhibition (GI) (Staphylococcus aureus): Active; growth inhibition (GI) (Staphylococcus hominis): Active; Activity (HCT-8 [17]): Toxic; Activity (HCT-8 [18]): Toxic
NNC(=O)c1ccncc1 [ISONIAZID]	15.01%	38.48%	71.5%	1.95%	8.56%	17.9%	inactive		Active		inactive	inactive	inactive	inactive	Active	0.098 µg/mL (≈ 0.715 µM)	90%	44.12%	inactive	inactive	growth inhibition (GI) (Acinetobacter baumannii [8]): Active; growth inhibition (GI) (Acinetobacter baumannii [19]): inactive; growth inhibition (GI) (Acinetobacter baumannii [20]): inactive; growth inhibition (GI) (Enterococcus faecalis): inactive; growth inhibition (GI) (Escherichia coli): inactive; growth inhibition (GI) (Citrobacter koseri): inactive; growth inhibition (GI) (Staphylococcus aureus): inactive; growth inhibition (GI) (Staphylococcus hominis): inactive; Activity (HCT-8 [21]): Toxic; Activity (HCT-8 [22]): Toxic
NC(S)(/C=C/c1ccccc1)NNC(=O)c1ccncc1 (stereo unspecified)	18.72%	25.9%	67.9%	0.95%	12.2%	18.9%		Active	Active	Active	Active		Active		Active	0.391 µg/mL (≈ 1.3 µM)	88.2%	59.95%			growth inhibition (GI) (Acinetobacter baumannii [8]): Active; growth inhibition (GI) (Citrobacter koseri): Active; growth inhibition (GI) (Staphylococcus aureus): Active; growth inhibition (GI) (Staphylococcus hominis): Active; Activity (HCT-8 [17]): Toxic; Activity (HCT-8 [18]): Toxic
CCOc1ccc(/C=C/C(N)=S)cc1	15.41%	22.57%	70.1%	1.56%	13.6%	14.8%	inactive	Active	Active	Active	Active		Active	Active	Active		37.9%	61.33%	inactive	Active	growth inhibition (GI) (Acinetobacter baumannii [8]): Active; growth inhibition (GI) (Acinetobacter baumannii [19]): inactive; growth inhibition (GI) (Enterococcus faecalis): Active; growth inhibition (GI) (Citrobacter koseri): Active; Activity (HCT-8 [22]): Toxic
Cc1ccc(/C=C/C(N)=S)cc1	47.84%	26.63%	59.8%	7.11%	14.7%	18.4%	inactive	Active	Active	Active	Active	inactive	inactive	inactive			25.7%	24.16%	inactive	inactive	growth inhibition (GI) (Acinetobacter baumannii [19]): inactive; Activity (HCT-8 [21]): Toxic; Activity (HCT-8 [22]): Toxic
COc1ccc(/C=C/C(N)(S)NNC(=O)c2ccncc2)cc1 (stereo unspecified)	13.78%	37.52%	70.7%	1.29%	9.83%	18.2%		Active	Active	Active	Active	Active		inactive	Active	1.56 µg/mL (≈ 4.73 µM)	14%	48.85%			Activity (HCT-8 [21]): Toxic; Activity (HCT-8 [22]): Toxic
COc1ccc(/C=C/C(N)=S)cc1	23.56%	23.26%	63.8%	3.09%	12.9%	20.3%	inactive	Active	Active	Active	Active	inactive	inactive	inactive			60%	54.61%	inactive	inactive	growth inhibition (GI) (Acinetobacter baumannii [19]): inactive; growth inhibition (GI) (Escherichia coli): Active; Activity (HCT-8 [21]): Toxic; Activity (HCT-8 [22]): Toxic
CCOc1ccc(/C=C/C(N)(S)NNC(=O)c2ccncc2)cc1 (stereo unspecified)	17.5%	22.43%	44.2%	5.81%	21.6%	28.3%		Active	Active	Active	Active		inactive		inactive	0.781 µg/mL (≈ 2.27 µM)	25.7%	58.14%	inactive	inactive	growth inhibition (GI) (Escherichia coli): inactive; Activity (HCT-8 [17]): Toxic; Activity (HCT-8 [18]): Toxic
